Data: PubChem BioAssay AID1899 (The Scripps Research Institute Molecular Screening Center, 2009)
Screen size: about 300,000 compounds; about 1,000 (0.33%) were called active. The list comes from a sample in which actives are over-represented; it also holds similar structures and randomly drawn compounds. A number with no mark means an inactive call.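 Rule for the calls: active = inhibition above the mean of all tested compounds plus 3 SD, set per screening campaign (cut at about 45% in these data); inactive = the rest.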

System: HCV core protein (residues 1-106) dimerization
Assay: blockers of core106 self-association – biochemical, TR-FRET, high-throughput, primary screen (AID 1899)
Conditions: TR-FRET GST/Flag-core106 dimerization, 1536-well; at 5 µM; active compounds read high
Procedure, shortened: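 Assay system – GST-tagged and Flag-tagged HCV core protein residues 1-106 · Quantity – core106 proteins, GST 13.5 nM and Flag 17 nM · Benchmarks – unlabelled core106 and no-GST-core106 wells · Read-out basis – percent inhibition of core106 dimerization signal · Detection – time-resolved FRET, ex 340 nm, em 617 and 671 nm · Schedule – 4 h at 22.5 °C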

Structure (SMILES)	inhibition
Cc1ccccc1NC(=O)CN1C(=O)N/C(=C\c2cccn2-c2cccc(C(=O)O)c2)C1=O	-4.12%
CCN(CC(=O)Nc1ccccc1OC)C(=O)Cn1cnc2ccccc2c1=O	0.63%
CC1(OC(=O)CCc2ccccc2)C(=O)C=C2C=C(c3ccc(C#N)cc3)N(CCc3ccccn3)C=C2C1=O (stereo unspecified)	13.8%
O=C(c1ccccc1)N1CCN(C(=O)c2cc3nc(-c4ccccc4)cc(C(F)(F)F)n3n2)CC1	-5.71%
Cc1cccc(C)c1NC(=O)CN1C(=O)C(C)Oc2ccccc21 (stereo unspecified)	5.55%
Nc1ccc2nc3c(=O)[nH]c(=S)[nH]c3nc2c1	47.1% (active)
CC(=O)c1ccc(S(=O)(=O)N2CCN(C(=O)/C=C/c3ccc4ccccc4n3)CC2)cc1	34.5%
NC(=O)CCN1CCN(S(=O)(=O)/C=C/c2ccccc2)CC1	0.92%
N#Cc1cccc(NC(=O)CN2CCCCCC2)c1	-0.12%
CCOc1ccc(C(=O)NC(=S)Nc2ccc(N3CCOCC3)c(Cl)c2)cc1[N+](=O)[O-]	15.3%
O=C(c1cc(C(=O)N2CCN(c3ccc(F)cc3)CC2)cc([N+](=O)[O-])c1)N1CCN(c2ccc(F)cc2)CC1	19%
Cc1cc(C)c2nc(N3CCCC3)c(C#N)cc2c1	51.7% (active)
c1ccc(CSc2nnc(-c3ccco3)c(-c3ccco3)n2)cc1	63.8% (active)
COC(=O)CCCC1=CC2=CC(=O)C(C)(OC(=O)c3cccs3)C(=O)C2=CN1c1cccc(C#N)c1 (stereo unspecified)	47.4% (active)
COc1cccc(OCc2cc(/C=N/NC(=O)c3nc(Cl)c(Cl)c(N)c3Cl)ccc2OC)c1	58.9% (active)
O=C(NCCN1CCN(C(=O)c2cccc([N+](=O)[O-])c2)CC1)C(=O)NCc1ccc(Cl)cc1	-0.22%
N#CC1=C(N)Oc2c(ccc3cccnc23)C1c1ccncc1 (stereo unspecified)	3.58%
COC(=O)c1ccc2c(=O)n(CCN3CCOCC3)c(SCC(=O)Nc3cccc(OC)c3)nc2c1	-0.68%
CCOC(=O)N1CCN(Cc2nc3ccc([N+](=O)[O-])cc3c(=O)n2-c2cccc(OC)c2)CC1	0.84%
CC(C)(C)CC(=O)Nc1nnc(SCC(=O)NCc2cccs2)s1	10.5%
COc1cc(/C=N/NC(=O)c2cc(C)n(-c3ccc(F)cc3)c2C)cc(OC)c1O	4.09%
C=C1CCN([C@@H](Cc2ccccc2)C(=O)N2CCOCC2)S(=O)(=O)c2ccccc21	5.65%
CN1C(=O)/C(=C/c2ccco2)SC1=Nc1cccc(C(=O)O)c1	1.21%
Cc1ccc(NC(=O)c2csc3c2CCCC3)cc1	5.39%
Cn1cc(-c2ccccc2)cc(C#N)c1=O	7.52%
COc1ccc(NC(=O)Cn2ncn3c(cc4ccccc43)c2=O)c(OC)c1OC	50.6% (active)
